Activity calls are given as the source filed them.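 How the source made its calls, unless noted: active means visually confirmed hit in the image check and inhibition above 20%; inconclusive means visually confirmed hit but inhibition not above 20%; inactive means no visual hit in the image check.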
Columns and labels:
[1] = inhibitors of TNFa-induced NFkB p65 translocation, primary screen, imaging, HUVEC, MLSMR starter and 10KST1 sets (AID 438;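 active means inhibition above 20% together with a positive visual image hit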;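 further: compound added about 3h40 before a 20 min TNFalpha stimulation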;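 on inhibition: signal is the nuclear over cytoplasmic p65 intensity ratio per well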); conditions: HUVEC TNFa-induced p65 nuclear translocation; cell count: measured here: nuclei count (cytotoxicity indicator), at 2.08 µM; inhibition: at 2 µM, stronger effect = higher value, 0% TNFa-plus-vehicle, 100% no-TNFa wells
[2] = endothelial E-selectin expression blockers – imaging, HUVEC, immunofluorescence, MLSMR starter and 10KST1 sets, primary screen (AID 487); conditions: HUVEC TNFalpha-induced E-selectin immunofluorescence imaging, at 2 µM; inhibition: stronger effect = higher value; nuclei count: measured here: cell number, toxicity;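 on inhibition: signal is fraction of cell area covered by stained E-selectin grains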;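 on nuclei count: 100% = median nuclei count of all wells on the same plate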
[3] = Primary imaging screen for DUSP6 inhibitors that restore phospho-Erk in transfected HeLa cells, chemical complementation (AID 609;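 active means compounds giving at least 50% inhibition in the cell-based MKP-3 phosphatase rescue imaging test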;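 on inhibition: phospho-Erk level distribution per well compared with pooled transfected vehicle control wells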); conditions: HeLa MKP-3 transfected, phospho-Erk imaging KS statistic, at 10 µM, cells stimulated with TPA for 15 min
[4] = molecular target: Dual specificity protein phosphatase 6 (Homo sapiens) (UniProt Q16828); test: as above; conditions: HeLa MKP-3 transfected, phospho-Erk imaging KS statistic; at 10 µM; stronger effect = higher value; cells stimulated with TPA for 15 min
[5] = molecular target: Voltage-gated potassium channel subunit beta-2 (Rattus norvegicus) (UniProt P62483); test: inhibitors of rat Kvbeta2 reductase activity – biochemical, NADPH fluorescence, primary screen (AID 622;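 active means fluorescence slope higher than the sample average by over 3 SD, cut at about -0.22 in these data, passing the limit was not always enough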;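 further: slope of raw intensity against log time taken from 70 to 1610 s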); conditions: recombinant KvBeta, 4-cyanobenzaldehyde reduction, at 10 µM, stronger effect = higher value
[6] = molecular target: Voltage-gated potassium channel subunit beta-2 (Rattus norvegicus) (UniProt P62483); test: enhancers of rat Kvbeta2 NADPH turnover – biochemical, NADPH fluorescence, primary screen (AID 623;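 active means NADPH fluorescence slope more negative than the mean of all samples by about 3 SD, 99.7% confidence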;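 further: fluorescence intensity change per second fitted from 20 to 320 s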); conditions: Recombinant KvBeta, NADPH fluorescence decrease slope, 10 min; at 10 µM; stronger effect = lower value
[7] = molecular target: Alpha-2C adrenergic receptor (Homo sapiens) (UniProt P18825); test: compounds altering alpha2C-coupled GIRK flux – cell-based, HEK293 alpha2C/GIRK1/2, thallium flux, primary screen (AID 624;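 active means fluorescence slope after compound addition differing from the mean of all screened samples at 99.7% confidence, in either direction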;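 further: slope of fluorescence ratio to pre-addition baseline per second over 15 to 24 s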); conditions: thallium flux BTC fluorescence, at 10 µM, actives lie on both sides
[8] = inhibitors of larval lipid processing in zebrafish, primary screen, whole organism, PED6 fluorescence, gall bladder and intestine (AID 686;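 active means a full or partial loss of lipid-probe fluorescence in the fish gall bladder, intestine or both, judged by eye; inactive means no fluorescence loss, or compound toxic to the fish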;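 further: larvae 5 to 7 days old with five fish per well; signal comes from phospholipase A2 cleavage of quenched PED6 carried via bile; overnight exposure to compound and PED6 before scoring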); conditions: Zebrafish larvae PED6 lipid processing, fluorescence scoring; screened at 20 µM (by protocol)
Summary of the method: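 system = live zebrafish larvae aged 5-7 days, whole organism | probe or stimulus = ingested quenched lipid PED6 at 100 nM | doses = 20 µM single dose | timing = overnight exposure | detection = fluorescence microscopy with visual scoring of gall bladder and intestine | read-out = visual per-well fluorescence inhibition score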

[9] = loss of swimming-algae plug formation – whole organism, Chlamydomonas reinhardtii, WT vs cilia-less mutant, absorbance, 96-well, primary screen (AID 463189;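 active means inhibition at or above 50% relative to wild type and mutant plate controls; inactive means inhibition below 50%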;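 further: 0% = wild type cc124 cells in DMSO and 100% = ciliumless bld1 mutant cells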); conditions: Chlamydomonas reinhardtii gravitaxis, OD600 absorbance, 2 days; at 10 µM; stronger effect = higher value
[10] = measured here: cell density z-score
[11] = measured here: nuclear c-Myc green intensity z-score
[12] = measured here: nuclear pErk red intensity z-score, stronger effect = higher value

Chain of Voltage-gated potassium channel subunit beta-2 (Rattus norvegicus) (P62483 whole entry, looked up): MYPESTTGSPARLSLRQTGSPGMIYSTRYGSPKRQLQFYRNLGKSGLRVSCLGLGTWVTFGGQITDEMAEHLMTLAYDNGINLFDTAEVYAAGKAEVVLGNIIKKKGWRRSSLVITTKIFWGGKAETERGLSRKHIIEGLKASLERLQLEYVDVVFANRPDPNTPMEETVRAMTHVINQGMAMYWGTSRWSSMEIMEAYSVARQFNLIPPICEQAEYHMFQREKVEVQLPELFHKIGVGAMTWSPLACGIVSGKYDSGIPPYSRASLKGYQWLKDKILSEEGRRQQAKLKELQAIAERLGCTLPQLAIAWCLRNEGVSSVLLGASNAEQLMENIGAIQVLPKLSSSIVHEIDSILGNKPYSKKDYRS
Chain of Alpha-2C adrenergic receptor (Homo sapiens) (P18825 whole entry, looked up): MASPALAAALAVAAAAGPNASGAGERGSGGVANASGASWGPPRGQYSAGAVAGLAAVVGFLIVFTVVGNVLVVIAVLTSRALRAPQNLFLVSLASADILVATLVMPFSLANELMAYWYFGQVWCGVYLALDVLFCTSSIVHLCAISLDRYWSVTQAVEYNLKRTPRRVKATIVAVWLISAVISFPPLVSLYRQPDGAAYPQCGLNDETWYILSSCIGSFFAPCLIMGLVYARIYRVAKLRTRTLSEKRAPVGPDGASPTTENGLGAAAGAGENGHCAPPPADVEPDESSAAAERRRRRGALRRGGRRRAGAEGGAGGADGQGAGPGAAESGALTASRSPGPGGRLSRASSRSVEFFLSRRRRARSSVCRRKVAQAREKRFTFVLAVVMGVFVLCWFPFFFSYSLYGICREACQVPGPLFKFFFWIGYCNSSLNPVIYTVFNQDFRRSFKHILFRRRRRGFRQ
Chain of Dual specificity protein phosphatase 6 (Homo sapiens) (Q16828 whole entry, looked up): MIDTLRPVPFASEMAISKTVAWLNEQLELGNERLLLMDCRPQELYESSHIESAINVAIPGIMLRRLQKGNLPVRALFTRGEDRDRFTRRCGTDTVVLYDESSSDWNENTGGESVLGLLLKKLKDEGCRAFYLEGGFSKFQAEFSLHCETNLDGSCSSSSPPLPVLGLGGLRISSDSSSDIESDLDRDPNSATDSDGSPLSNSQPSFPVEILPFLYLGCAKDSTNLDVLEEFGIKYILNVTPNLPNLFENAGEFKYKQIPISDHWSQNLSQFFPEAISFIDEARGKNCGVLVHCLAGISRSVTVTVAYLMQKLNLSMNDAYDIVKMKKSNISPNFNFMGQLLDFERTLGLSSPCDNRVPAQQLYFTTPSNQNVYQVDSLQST

C/C(=N\O)c1ccc2[nH]ccc2c1
cell count [1]: 578 | inhibition [1]: 0.2% (inactive) | inhibition [2]: 45.4% (inactive) | nuclei count [2]: 161% | z-score [3, 10]: 0.0779 | z-score [3, 11]: 0.348 | z-score [3, 12]: -0.861 | inhibition [4]: -7.01% (inactive) | fluorescence slope [5]: -0.341 (inactive) | NADPH fluorescence slope [6]: -3.6e-05 (inactive) | slope [7]: 0.00435 (inactive) | outcome [8]: inactive | inhibition [9]: -2.54% (inactive)

COc1ccc2c(=O)c(-c3nc(C)cs3)coc2c1
cell count [1]: 559 | inhibition [1]: -18.2% (inactive) | inhibition [2]: -220% (inactive) | nuclei count [2]: 141% | z-score [3, 10]: 1.07 | z-score [3, 11]: 0.0883 | z-score [3, 12]: 0.691 | inhibition [4]: 1.98% (inactive) | fluorescence slope [5]: -0.543 (inactive) | NADPH fluorescence slope [6]: -3.8e-05 (inactive) | slope [7]: 0.0045 (inactive) | outcome [8]: inactive | inhibition [9]: 1.43% (inactive)

Cc1cc(C)n(CC(=O)n2nc(C)cc2C)n1
cell count [1]: 519 | inhibition [1]: -6.2% (inactive) | inhibition [2]: -24.6% (inactive) | nuclei count [2]: 81.7% | z-score [3, 10]: 0.222 | z-score [3, 11]: 0.17 | z-score [3, 12]: 0.394 | inhibition [4]: 5.95% (inactive) | fluorescence slope [5]: -0.492 (inactive) | NADPH fluorescence slope [6]: -2.9e-05 (inactive) | slope [7]: 0.00514 (inactive) | outcome [8]: inactive | inhibition [9]: 15% (inactive)

COC(=O)c1ccn(C(=O)c2ccc(Cl)cc2)n1
cell count [1]: 646 | inhibition [1]: -1.4% (inactive) | inhibition [2]: -13.4% (inactive) | nuclei count [2]: 147% | z-score [3, 10]: 1.7 | z-score [3, 11]: -0.283 | z-score [3, 12]: 1.25 | inhibition [4]: -2.91% (inactive) | fluorescence slope [5]: -0.519 (inactive) | NADPH fluorescence slope [6]: -4e-05 (inactive) | slope [7]: 0.00635 (inactive) | outcome [8]: inactive | inhibition [9]: 6.37% (inactive)

Cc1nc2sc3c(c2c(=O)o1)CC(C)(C)OC3
cell count [1]: 555 | inhibition [1]: -9.6% (inactive) | inhibition [2]: 23.7% (inactive) | nuclei count [2]: 115% | z-score [3, 10]: 0.476 | z-score [3, 11]: 1.45 | z-score [3, 12]: -1.12 | inhibition [4]: 7.7% (inactive) | fluorescence slope [5]: -0.461 (inactive) | NADPH fluorescence slope [6]: -1.1e-05 (inactive) | slope [7]: 0.0057 (inactive) | outcome [8]: inactive | inhibition [9]: -15.1% (inactive)

O/N=C1\CCc2cc(Cl)ccc21
cell count [1]: 384 | inhibition [1]: -4% (inactive) | inhibition [2]: -24.4% (inactive) | nuclei count [2]: 101% | z-score [3, 10]: -3.01 | z-score [3, 11]: 0.785 | z-score [3, 12]: -0.837 | inhibition [4]: -0.159% (inactive) | fluorescence slope [5]: -0.48 (inactive) | NADPH fluorescence slope [6]: -0.000244 (inactive) | slope [7]: 0.0047 (inactive) | outcome [8]: inactive | inhibition [9]: -12.6% (inactive)

CCCCn1c(C)cc2cc(O)ccc21
cell count [1]: 320 | inhibition [1]: -9.2% (inactive) | inhibition [2]: -73.6% (inactive) | nuclei count [2]: 154% | z-score [3, 10]: -1.22 | z-score [3, 11]: 2.41 | z-score [3, 12]: 1.37 | inhibition [4]: -8.76% (inactive) | fluorescence slope [5]: -0.432 (inactive) | NADPH fluorescence slope [6]: -0.000136 (inactive) | slope [7]: 0.00664 (inactive) | outcome [8]: inactive | inhibition [9]: -7.64% (inactive)

COc1cc(OC)cc(C(=O)N2CCC(N3CCN(c4ccccc4)CC3)CC2)c1
cell count [1]: 382 | inhibition [1]: -13.9% (inactive) | inhibition [2]: -114% (inactive) | nuclei count [2]: 122% | z-score [3, 10]: 1.61 | z-score [3, 11]: -0.715 | z-score [3, 12]: -0.404 | inhibition [4]: 12.7% (inactive) | fluorescence slope [5]: -0.342 (inactive) | NADPH fluorescence slope [6]: 5.8e-05 (inactive) | slope [7]: 0.00556 (inactive) | outcome [8]: inactive | inhibition [9]: -4.18% (inactive)

CCN(CC)CCN1C(=O)C(=O)/C(=C(/O)c2ccc(F)cc2)C1c1cccnc1 (stereo unspecified)
cell count [1]: 488 | inhibition [1]: -18.4% (inactive) | inhibition [2]: -35.7% (inactive) | nuclei count [2]: 128% | z-score [3, 10]: -0.0126 | z-score [3, 11]: -0.441 | z-score [3, 12]: 0.45 | inhibition [4]: -2.47% (inactive) | fluorescence slope [5]: -0.493 (inactive) | NADPH fluorescence slope [6]: -5.5e-05 (inactive) | slope [7]: 0.00472 (inactive) | outcome [8]: inactive | inhibition [9]: -7.28% (inactive)

Cc1cc(=O)n2[nH]cnc2n1
cell count [1]: 517 | inhibition [1]: -4.6% (inactive) | inhibition [2]: -138% (inactive) | nuclei count [2]: 125% | z-score [3, 10]: 1.56 | z-score [3, 11]: -0.453 | z-score [3, 12]: -0.845 | inhibition [4]: 5.57% (inactive) | fluorescence slope [5]: -0.502 (inactive) | NADPH fluorescence slope [6]: -0.000147 (inactive) | slope [7]: 0.00471 (inactive) | outcome [8]: inactive | inhibition [9]: -0.839% (inactive)

O=C(Oc1ccccc1N1C(=O)CCC1=O)c1ccco1
cell count [1]: 545 | inhibition [1]: 4.9% (inactive) | inhibition [2]: -119% (inactive) | nuclei count [2]: 118% | z-score [3, 10]: 0.222 | z-score [3, 11]: -0.0545 | z-score [3, 12]: 0.413 | inhibition [4]: 3.5% (inactive) | fluorescence slope [5]: -0.557 (inactive) | NADPH fluorescence slope [6]: -6.4e-05 (inactive) | slope [7]: 0.0069 (inactive) | outcome [8]: inactive | inhibition [9]: -13.9% (inactive)

CC(C)(C)C1=Nn2c(nnc2-c2ccccn2)SC1
cell count [1]: 537 | inhibition [1]: -5.5% (inactive) | inhibition [2]: -200% (inactive) | nuclei count [2]: 165% | z-score [3, 10]: 1.25 | z-score [3, 11]: 0.795 | z-score [3, 12]: -0.0968 | inhibition [4]: -2.47% (inactive) | fluorescence slope [5]: -0.417 (inactive) | NADPH fluorescence slope [6]: -0.000136 (inactive) | slope [7]: 0.00561 (inactive) | outcome [8]: inactive | inhibition [9]: -9.77% (inactive)

O=C(c1ccc(=O)oc1)N1CCN(c2ccc(F)cc2)CC1
cell count [1]: 328 | inhibition [1]: -4.5% (inactive) | inhibition [2]: -1.9% (inactive) | nuclei count [2]: 95.2% | z-score [3, 10]: -0.519 | z-score [3, 11]: -0.0445 | z-score [3, 12]: 0.228 | inhibition [4]: 17.4% (inactive) | fluorescence slope [5]: -0.364 (inactive) | NADPH fluorescence slope [6]: -4.3e-05 (inactive) | slope [7]: 0.00509 (inactive) | outcome [8]: inactive | inhibition [9]: 31% (inactive)

O=C(Nc1cccnc1)c1cccnc1
cell count [1]: 639 | inhibition [1]: 0.9% (inactive) | inhibition [2]: -26.7% (inactive) | nuclei count [2]: 158% | z-score [3, 10]: -0.532 | z-score [3, 11]: 0.364 | z-score [3, 12]: -0.22 | inhibition [4]: 0.671% (inactive) | fluorescence slope [5]: -0.534 (inactive) | NADPH fluorescence slope [6]: -3.1e-05 (inactive) | slope [7]: 0.00505 (inactive) | outcome [8]: inactive | inhibition [9]: 3.69% (inactive)

N#CCSc1nc2sc3c(c2c(=O)n1C1CCCCC1)CCCC3
cell count [1]: 651 | inhibition [1]: -21.9% (inactive) | inhibition [2]: 9.7% (inactive) | nuclei count [2]: 167% | z-score [3, 10]: -0.927 | z-score [3, 11]: 0.708 | z-score [3, 12]: 1.09 | inhibition [4]: 3.56% (inactive) | fluorescence slope [5]: -0.354 (inactive) | NADPH fluorescence slope [6]: -1.5e-05 (inactive) | slope [7]: 0.00554 (inactive) | outcome [8]: inactive | inhibition [9]: -20.7% (inactive)

O=c1c(F)cn(C2CCCO2)c(=O)n1Cc1ccccc1Cl (stereo unspecified)
cell count [1]: 614 | inhibition [1]: 1.6% (inactive) | inhibition [2]: 11.4% (inactive) | nuclei count [2]: 203% | z-score [3, 10]: 0.269 | z-score [3, 11]: 0.415 | z-score [3, 12]: 0.187 | inhibition [4]: 0.671% (inactive) | fluorescence slope [5]: -0.534 (inactive) | NADPH fluorescence slope [6]: -7.3e-05 (inactive) | slope [7]: 0.00591 (inactive) | outcome [8]: inactive | inhibition [9]: 4.11% (inactive)

O=C1CCC(=O)N1CNc1ccccn1
cell count [1]: 493 | inhibition [1]: -5% (inactive) | inhibition [2]: -53.8% (inactive) | nuclei count [2]: 99.7% | z-score [3, 10]: -0.594 | z-score [3, 11]: -0.186 | z-score [3, 12]: -0.375 | inhibition [4]: 7.93% (inactive) | fluorescence slope [5]: -0.495 (inactive) | NADPH fluorescence slope [6]: -5.8e-05 (inactive) | slope [7]: 0.00525 (inactive) | outcome [8]: inactive | inhibition [9]: 23.2% (inactive)
